Reference: ChEMBL document CHEMBL1157843, “Synthesis and anticonvulsant activity of a new 6-alkoxy-[1,2,4]triazolo[4,3-b]pyridazine” (Eur J Med Chem, 2010)
Activity calls are given as the source filed them. The rule behind the calls is not given here.

Tests used:
Mus musculus [1] = experiment: Anticonvulsant in ip dosed mouse assessed as protection against maximum electric stimulus-induced seizures; format: functional
Outline: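 Phase-II quantitation in KunMing mice (18–25 g), vehicle polyethylene glycol-400. Groups of 10 received a range of i.p. doses until at least three points fell within 10–90% MES protection or minimal rotarod neurotoxicity. ED50, TD50 and 95% confidence intervals computed from regression by an NINDS program. PI = TD50/ED50.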

Mus musculus [2] = experiment: Anticonvulsant in mouse assessed as protection against maximum electric stimulus-induced seizures at 100 mg/kg, ip after 4 hrs; format: functional, organism-based; design: dose 100 mg/kg
Outline: (§1)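 Phase-I qualitative MES screen following NIH ADD protocol. KunMing mice (18–25 g), three per dose, test agent in polyethylene glycol-400 i.p. at 30, 100 or 300 mg/kg. Protection assessed 0.5 h and 4 h after dosing; scored as animals protected/animals tested.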

Mus musculus [3] = experiment: Neurotoxicity against mouse at 100 mg/kg, ip after 0.5 hrs by rotarod ataxia test; format: toxicity, organism-based; design: dose 100 mg/kg, route intraperitoneal; conditions: in vivo
Outline: (§2)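 Phase-I rotarod ataxia screen per NIH ADD protocol. KunMing mice (18–25 g), three per dose, test agent in polyethylene glycol-400 i.p. at 30, 100 or 300 mg/kg. Neurological deficit read 30 min and 4 h after dosing; scored as animals showing toxicity/animals tested.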

Mus musculus [4] = experiment: Neurotoxicity against mouse at 100 mg/kg, ip after 4 hrs by rotarod ataxia test; format: toxicity, organism-based; design: dose 100 mg/kg, route intraperitoneal; conditions: in vivo; outline: as §2
Mus musculus [5] = experiment: Anticonvulsant in mouse assessed as protection against maximum electric stimulus-induced seizures at 30 mg/kg, ip after 4 hrs; format: functional, organism-based; design: dose 30 mg/kg; outline: as §1
Mus musculus [6] = experiment: Anticonvulsant activity in mouse assessed as reduction of isoniazid-induced lethality at 50 mg/kg, ip administered 30 mins prior to isoniazid challenge measured after 0.5 hrs; format: functional; design: scale not given: the % may be the effect or the level left; conditions: route intraperitoneal
Mus musculus [7] = experiment: Anticonvulsant activity in mouse assessed as inhibition of 3-mercaptopropionic acid-induced tonic seizure at 50 mg/kg, ip administered 30 mins prior to 3-mercaptopropionic acid challenge measured after 0.5 hrs; format: functional; conditions: route intraperitoneal
Outline: (§3)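 KunMing mice, 18–25 g, groups of 10; test agent in polyethylene glycol-400 given i.p. 30 min before convulsant. PTZ 85 mg/kg s.c., 3-MP 40 mg/kg s.c., isoniazid 250 mg/kg i.p.; doses chosen to induce seizures in at least 97% of animals. Individual cages, 30 min observation; clonic seizures, tonic seizures and lethality recorded.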

Mus musculus [8] = experiment: Anticonvulsant activity in mouse assessed as inhibition of isoniazid-induced clonic seizure at 50 mg/kg, ip administered 30 mins prior to isoniazid challenge measured after 0.5 hrs; format: functional; conditions: route intraperitoneal; outline: as §3
Mus musculus [9] = experiment: Anticonvulsant activity in mouse assessed as inhibition of thiosemicarbazide-induced tonic seizure at 50 mg/kg, ip administered 30 mins prior to thiosemicarbazide challenge measured after 2.5 hrs; format: functional; conditions: route intraperitoneal
Outline: (§4)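 KunMing mice (18–25 g), groups of 10, pretreated i.p. with test agent in polyethylene glycol-400 30 min before thiosemicarbazide 50 mg/kg i.p. Animals kept in individual cages and watched for 2 h 30 min, noting clonic seizures, tonic seizures and lethality.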

Mus musculus [10] = experiment: Anticonvulsant activity in mouse assessed as inhibition of PTZ-induced clonic seizure at 50 mg/kg, ip administered 30 mins prior to PTZ challenge measured after 0.5 hrs; format: functional; conditions: route intraperitoneal; outline: as §3
Mus musculus [11] = experiment: Anticonvulsant activity in mouse assessed as inhibition of thiosemicarbazide-induced clonic seizure at 50 mg/kg, ip administered 30 mins prior to thiosemicarbazide challenge measured after 2.5 hrs; format: functional; conditions: route intraperitoneal; outline: as §4
Mus musculus [12] = species: Mus musculus; experiment: Sedative-hypnotic activity in mouse assessed as reduction in righting reflex; format: organism-based; conditions: in vivo
Outline: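 Phase-III work in KunMing mice: behaviour observed at intervals up to 24 h after i.p. TD50, 2TD50 and 4TD50 doses. […] Ratio taken as HD50 divided by i.p. MES ED50.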

Mus musculus [13] = experiment: Anticonvulsant activity in mouse assessed as reduction of PTZ-induced lethality at 50 mg/kg, ip administered 30 mins prior to PTZ challenge measured after 0.5 hrs; format: functional; design: scale not given: the % may be the effect or the level left; conditions: route intraperitoneal
Mus musculus [14] = experiment: Anticonvulsant activity in mouse assessed as inhibition of isoniazid-induced tonic seizure at 50 mg/kg, ip administered 30 mins prior to isoniazid challenge measured after 0.5 hrs; format: functional; conditions: route intraperitoneal; outline: as §3
Mus musculus [15] = experiment: Anticonvulsant activity in mouse assessed as inhibition of PTZ-induced tonic seizure at 50 mg/kg, ip administered 30 mins prior to PTZ challenge measured after 0.5 hrs; format: functional; conditions: route intraperitoneal; outline: as §3
Mus musculus [16] = experiment: Anticonvulsant activity in mouse assessed as reduction of thiosemicarbazide-induced lethality at 50 mg/kg, ip administered 30 mins prior to thiosemicarbazide challenge measured after 2.5 hrs; format: functional; design: scale not given: the % may be the effect or the level left; conditions: route intraperitoneal
Mus musculus [17] = experiment: Anticonvulsant activity in mouse assessed as reduction of 3-mercaptopropionic acid-induced lethality at 50 mg/kg, ip administered 30 mins prior to 3-mercaptopropionic acid challenge measured after 0.5 hrs; format: functional; design: scale not given: the % may be the effect or the level left; conditions: route intraperitoneal
Mus musculus [18] = experiment: Anticonvulsant activity in mouse assessed as inhibition of 3-mercaptopropionic acid-induced clonic seizure at 50 mg/kg, ip administered 30 mins prior to 3-mercaptopropionic acid challenge measured after 0.5 hrs; format: functional; conditions: route intraperitoneal; outline: as §3
Mus musculus [19] = experiment: Neurotoxicity against mouse at 30 mg/kg, ip after 4 hrs by rotarod ataxia test; format: toxicity, organism-based; design: dose 30 mg/kg, route intraperitoneal; conditions: in vivo; outline: as §2
Mus musculus [20] = experiment: Protective index, ratio of TD50 for ip dosed mouse to ED50 for maximum electric stimulus-induced seizure in ip dosed mouse; format: functional
[21] = Neurotoxicity against ip dosed mouse by rotarod ataxia test; format: toxicity, organism-based; conditions: in vivo
Mus musculus [22] = experiment: Anticonvulsant in po dosed mouse assessed as protection against maximum electric stimulus-induced seizures; format: functional
Outline: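 Oral version of the phase-II protocol in KunMing mice (18–25 g). Groups of 10 dosed p.o. over a range giving at least three points between 10–90% MES protection or rotarod minimal neurotoxicity. Testing at 2 h time to peak effect. ED50 and TD50 with 95% confidence intervals from regression. PI = TD50/ED50.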

Mus musculus [23] = experiment: Anticonvulsant in mouse assessed as protection against maximum electric stimulus-induced seizures at 30 mg/kg, ip after 0.5 hrs; format: functional, organism-based; design: dose 30 mg/kg; outline: as §1
[24] = Neurotoxicity against po dosed mouse by rotarod ataxia test; format: toxicity, organism-based; conditions: in vivo
Mus musculus [25] = experiment: Protective index, ratio of TD50 for po dosed mouse to ED50 for maximum electric stimulus-induced seizure in po dosed mouse; format: functional
Mus musculus [26] = species: Mus musculus; experiment: Ratio of HD50 for hypnotic activity to EC50 for inhibition of maximum electric stimulus-induced seizure in mouse; format: functional
Mus musculus [27] = experiment: Neurotoxicity against mouse at 30 mg/kg, ip after 0.5 hrs by rotarod ataxia test; format: toxicity, organism-based; design: dose 30 mg/kg, route intraperitoneal; conditions: in vivo; outline: as §2
Mus musculus [28] = experiment: Anticonvulsant in mouse assessed as protection against maximum electric stimulus-induced seizures at 100 mg/kg, ip after 0.5 hrs; format: functional, organism-based; design: dose 100 mg/kg; outline: as §1

| Compound | ED50 (Mus musculus [1]) | Activity (Mus musculus [2]) | Activity (Mus musculus [3]) | Activity (Mus musculus [4]) | PI (Mus musculus [20]) | TD50 [21] | further results |
| --- | --- | --- | --- | --- | --- | --- | --- |
| CCC1(c2ccccc2)C(=O)NC(=O)NC1=O [PHENOBARBITAL] | 21.8 mg/kg | – | – | – | – | – | – |
| CCCCOc1ccc2nncn2n1 | > 100 mg/kg | inactive | Toxic | Non-toxic | – | – | – |
| CCCCCCCCOc1ccc2nncn2n1 | > 100 mg/kg | – | Toxic | Non-toxic | – | – | Activity (Mus musculus [5]): inactive |
| COc1ccc(Oc2ccc3nncn3n2)cc1 | > 100 mg/kg | inactive | Non-toxic | Non-toxic | – | – | – |
| NC(=O)N1c2ccccc2C=Cc2ccccc21 [CARBAMAZEPINE] | 8.8 mg/kg | – | – | – | – | – | Activity (Mus musculus [6]): 0%; inhibition in vivo at 50 mg/kg (Mus musculus [7]): 0%; inhibition in vivo at 50 mg/kg (Mus musculus [8]): 40%; inhibition in vivo at 50 mg/kg (Mus musculus [9]): 0%; inhibition in vivo at 50 mg/kg (Mus musculus [10]): 100%; inhibition in vivo at 50 mg/kg (Mus musculus [11]): 90%; HD50 (Mus musculus [12]): 172 mg/kg; Activity (Mus musculus [13]): 0%; inhibition in vivo at 50 mg/kg (Mus musculus [14]): 0%; inhibition in vivo at 50 mg/kg (Mus musculus [15]): 0%; Activity (Mus musculus [16]): 0%; Activity (Mus musculus [17]): 10%; inhibition in vivo at 50 mg/kg (Mus musculus [18]): 80% |
| Clc1ccc(Oc2ccc3nncn3n2)c(Cl)c1 | 17.3 mg/kg | – | – | – | 22 | 380 mg/kg | Activity (Mus musculus [6]): 0%; Activity (Mus musculus [19]): Non-toxic; inhibition in vivo at 50 mg/kg (Mus musculus [7]): 0%; inhibition in vivo at 50 mg/kg (Mus musculus [8]): 90%; inhibition in vivo at 50 mg/kg (Mus musculus [9]): 0%; inhibition in vivo at 50 mg/kg (Mus musculus [10]): 100%; inhibition in vivo at 50 mg/kg (Mus musculus [11]): 90%; ED50 (Mus musculus [22]): 45.6 mg/kg; HD50 (Mus musculus [12]): 746.6 mg/kg; Activity (Mus musculus [13]): 0%; Activity (Mus musculus [23]): Active; TD50 [24]: 546 mg/kg; inhibition in vivo at 50 mg/kg (Mus musculus [14]): 0%; PI (Mus musculus [25]): 12; inhibition in vivo at 50 mg/kg (Mus musculus [15]): 10%; Ratio (Mus musculus [26]): 43.2; Activity (Mus musculus [27]): Non-toxic; Activity (Mus musculus [16]): 40%; Activity (Mus musculus [17]): 40%; inhibition in vivo at 50 mg/kg (Mus musculus [18]): 80% |
| Clc1ccccc1Oc1ccc2nncn2n1 | 47.3 mg/kg | inactive | Non-toxic | Non-toxic | 4 | 190 mg/kg | Activity (Mus musculus [28]): Active |
| O=c1ccc(Oc2ccccc2)n[nH]1 | 110 mg/kg | inactive | – | Non-toxic | 2.5 | 274 mg/kg | – |
| Cc1cccc(Oc2ccc3nncn3n2)c1 | > 100 mg/kg | inactive | Non-toxic | Non-toxic | – | – | – |
| Clc1cccc(Oc2ccc3nncn3n2)c1 | 39.4 mg/kg | – | – | – | 5.8 | 228 mg/kg | Activity (Mus musculus [19]): Non-toxic; Activity (Mus musculus [27]): Non-toxic |
| Cc1ccccc1Oc1ccc2nncn2n1 | 54.8 mg/kg | inactive | Non-toxic | Non-toxic | 4.01 | 220 mg/kg | Activity (Mus musculus [28]): Active |
